Structures are written as SMILES. ≈ marks a conversion by molar mass, not a printed value.

The term IC50 denotes the concentration that inhibits the measured activity by half. Higher therefore signals lower potency.

The subject of assay [1] is HCT cell line. Kind of assay: The inhibition concentration against etoposide resistant HCT/VP35 cell growth after 72 hours. It is filed as functional, cell-based. The following applies: Homo sapiens. In a few lines:
(§1)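 Panel of human colon lines (HCT-116, etoposide sensitive; HCT/VP35, acquired-resistant; MOSER, inherently resistant) and mouse melanoma B16-F10. Viability is read by crystal violet protein stain, or by XTT vital stain for some HCT/VP35 and HCT-116 runs. IC50 is the dose reducing cell growth by 50% after 72 h versus controls. Values are averages of at least two runs.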

In assay [2] the test system is B16-F10. Put plainly: The inhibition concentration of B16-F10 cell growth after 72 hours. Format: functional, cell-based. The following applies: Mus musculus, B16-F10, 72 h. Summed up:
as §1

The nature of assay [3]: Inhibitory selectivity against HCT/VP35 and HCT116 cell growth after 72 hours. It is filed as functional, HCT-116. In a few lines:
(§2)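 Ratio of the HCT/VP35 IC50 to the HCT-116 IC50, as a measure of overcoming acquired etoposide resistance. The IC50 is the dose giving 50% growth reduction after 72 h versus controls, read by crystal violet or XTT stain. Values are averages of at least two runs.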

Assay [4] concerns Mus musculus. Kind of assay: Anti-P388 Leukemia activity administered 30 mg/kg intraperitoneally, expressed as percent of the median survival time. The following applies: route intraperitoneal. It is filed as functional. In a few lines: (§3)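 P388 leukemia-bearing mice given drug ip on days 1 and 5, with dose expressed per injection. T/C is the median survival time of treated mice as a percent of saline-treated controls. Long-term survivors are mice alive out of total on day 30, when the experiment ended.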

For assay [5], the species on record is Homo sapiens. Kind of assay: The inhibition concentration of MOSER cell growth after 72 hours. Format: functional. Summed up:
as §1

Assay [6] relates to Mus musculus. Kind of assay: Anti-P388 Leukemia activity administered 150 mg/kg intraperitoneally, expressed as percent of the median survival time. The following applies: route intraperitoneal. It is filed as functional. In a few lines:
as §3

Assay [7] deals with Mus musculus. Put plainly: Percent median survival time (T/C) of mice when administered intraperitoneally at dose 120 mg/kg. Format: functional. The following applies: route intraperitoneal. In a few lines:
as §3

Assay [8] relates to HCT-116. Kind of assay: The inhibition concentration against etoposide sensitive HCT116 cell growth after 72 hours. The following applies: Homo sapiens, HCT-116, 72 h. Format: functional, cell-based. Summed up:
as §1

A short description of assay [9]: Inhibitory selectivity against HCT/VP35 and HCT116 cell growth after 72 hr IC50 value for etoposide in the parenthesis. It is filed as functional, HCT-116. Summed up: as §2
The subject of assay [10] is Mus musculus. Put plainly: Anti-P388 Leukemia activity administered 50 mg/kg intraperitoneally, expressed as percent of the median survival time. It is filed as functional. The following applies: route intraperitoneal. In a few lines:
as §3

The test system of assay [11] is Mus musculus. Kind of assay: Anti-P388 Leukemia activity administered 200 mg/kg intraperitoneally, expressed as percent of the median survival time. The following applies: route intraperitoneal. Format: functional. Summed up:
as §3

The test system of assay [12] is HCT-116. Kind of assay: In vitro inhibitory concentration against etoposide sensitive HCT116 cell growth after 72 hours. Format: functional, cell-based. The following applies: Homo sapiens, HCT-116, 72 h. Summed up:
as §1

The subject of assay [13] is Mus musculus. Kind of assay: Percent median survival time (T/C) of mice when administered intraperitoneally at dose 40 mg/kg. The following applies: route intraperitoneal. Format: functional. Summed up:
as §3

The test system of assay [14] is Mus musculus. Kind of assay: Percent median survival time (T/C) of mice when administered intraperitoneally at dose 20 mg/kg. Format: functional. The following applies: route intraperitoneal. In a few lines: as §3
For assay [15], the system named is HCT cell line. Kind of assay: In vitro inhibitory concentration against etoposide resistant HCT/VP35 cell growth after 72 hours. The following applies: Homo sapiens. It is filed as functional, cell-based. In a few lines: as §1
Assay [16] is filed under the species Homo sapiens. Kind of assay: In vitro inhibitory concentration against MOSER cell growth after 72 hours. Format: functional. Summed up:
as §1

Assay [17] concerns B16-F10. Put plainly: In vitro inhibitory concentration against B16-F10 cell growth after 72 hours. Format: functional, cell-based. The following applies: Mus musculus, B16-F10, 72 h. In a few lines:
as §1

The test system of assay [18] is Mus musculus. Put plainly: Number of long time survivors (mice alive/total) when administered intraperitoneally at dose 80 mg/kg when tested in 4 mice. The following applies: route intraperitoneal. Format: functional. In a few lines: as §3
Assay [19] deals with Mus musculus. Put plainly: Maximum percent median survival time of mice when administered intraperitoneally at dose 60 mg/kg. The following applies: route intraperitoneal. It is filed as functional.
For assay [20], the system named is Mus musculus. Put plainly: Percent median survival time (T/C) of mice when administered intraperitoneally at dose 80 mg/kg. Format: functional. The following applies: route intraperitoneal. In a few lines:
as §3

The test system of assay [21] is Mus musculus. Put plainly: Number of long time survivors (mice alive/total) when administered intraperitoneally at dose 60 mg/kg when tested in 4 mice. It is filed as functional. The following applies: route intraperitoneal. Summed up: as §3

As for `COc1cc(OC)cc([C@@H]2c3cc4c(cc3[C@@H](O[C@@H]3O[C@@H]5CO[C@@H](C)O[C@H]5[C@H](O)[C@H]3O)[C@H]3COC(=O)[C@H]23)OCO4)c1`, the figures for the IC50 in the assay on HCT cell line [1], in the assay with B16-F10 [2] and in the assay listed under Homo sapiens [5] were 3.4 µg/mL (≈ 5.94 µM), 25 µg/mL (≈ 43.7 µM) and 45.5 µg/mL (≈ 79.5 µM), respectively. The Selectivity in assay [3] is 0.47. Further, the results for the T/C with Mus musculus [4] and with Mus musculus [6] were 125 and 175, respectively.

As to `COc1cc([C@@H]2c3cc4c(cc3[C@@H](O[C@@H]3O[C@@H]5CO[C@@H](C)O[C@H]5[C@H](O)[C@H]3O)[C@H]3COC(=O)[C@H]23)OCO4)cc(OC)c1O` [ETOPOSIDE], in the assay with Mus musculus [7], the T/C is 447.

Turning to `C[C@@H]1OC[C@H]2O[C@@H](O[C@@H]3c4cc5c(cc4[C@@H](c4ccc(O)cc4)[C@H]4C(=O)OC[C@@H]43)OCO5)[C@H](O)[C@@H](O)[C@@H]2O1`, the IC50 amounted to 85.1 µg/mL (≈ 161 µM) in the assay with HCT cell line [1], 62.7 µg/mL (≈ 119 µM) in the assay on HCT-116 [8], 43.4 µg/mL (≈ 82.1 µM) with B16-F10 [2] and 42.9 µg/mL (≈ 81.2 µM) in the assay filed under Homo sapiens [5]. Further, in [9], the Selectivity is listed as 1.4. The T/C amounted to 145 in the assay on Mus musculus [10] and 175 in the assay on Mus musculus [11].

Take `COc1cc([C@@H]2c3cc4c(cc3[C@@H](O[C@@H]3O[C@@H]5CO[C@@H](C)O[C@H]5[C@H](O)[C@H]3O)[C@H]3COC(=O)[C@H]23)OCO4)ccc1O`: the IC50 in the assay on HCT-116 [12] was found to be 15.4 µg/mL (≈ 27.6 µM); in the assay on HCT cell line [15], 5.4 µg/mL (≈ 9.67 µM); in the assay listed under Homo sapiens [16], 46.5 µg/mL (≈ 83.3 µM); in the assay with B16-F10 [17], 20.1 µg/mL (≈ 36 µM). For the same compound, the values for the T/C in the assay on Mus musculus [13] and in the assay with Mus musculus [14] were 245 and 190, respectively. The Selectivity in [3] is on record as 12.3.

`COC1=CC([C@@H]2c3cc4c(cc3[C@@H](O[C@@H]3O[C@@H]5CO[C@@H](C)O[C@H]5[C@H](O)[C@H]3O)[C@H]3COC(=O)[C@@H]32)OCO4)=CC(=O)C1=O`: the LTS with Mus musculus [18] came to 3; in the assay on Mus musculus [21] it was 2. Besides, the values for the T/C with Mus musculus [13] and with Mus musculus [20] were 274 and greater than 621, respectively. Besides, the “Max T/C” value in the assay on Mus musculus [19] was greater than 595.
